Test results taken from PMC4292800 (Bioorganic & medicinal chemistry, 2014).

Assays:
[1] = system: primary CD34+ normal human blood stem cells; test: MTT cytotoxicity selectivity, normal blood stem cells versus AML cells; type: cell-based; conditions: CD34+ normal human blood stem cells vs MA9.3RAS
How it was run: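 Both cell types get the same MTT assay. AML cells are cultured in IMDM with 20% bovine calf serum; UCB cells in the same medium plus SCF, IL-3, IL-6, Flt-3L and TPO. Cells are seeded at 4 × 10^4/well, held overnight at 37°C, then exposed 48 h to freshly dissolved test compound. Medium is replaced with MTT for 4 h, then DMSO, OD 575 nm. IC50 comes from a four-parameter sigmoid fit (triplicates, repeated twice), and the ratio is normal IC50 over AML IC50.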

[2] = Oxidation kinetics of 1 into 2 by HPLC; type: physicochemical
How it was run: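 In PBS, alone or with 10 mM H2O2 (a tenfold excess), the test compound's conversion to its oxidised product was followed by reverse-phase HPLC on a C-18 column (Synergi Hydro-RP, 4 μm, 80 Å, 150 × 4.6 mm), and a conversion rate was derived. N-acetylcysteine was then added in limiting amount to mimic cellular thiol addition; the adduct was confirmed by FTMS.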

[3] = Oxidation of 14 to 14-ox/14-red by HPLC; type: physicochemical
How it was run: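 Oxidation of the test compound to its bicyclic oxidised/reduced products was followed by reverse-phase C-18 HPLC. Under normal atmosphere the reaction was fitted as pseudo-zero-order to give t1/2. Activation used one molar equivalent of hydrogen peroxide, and rate enhancement was estimated from a lower-limit t1/2 against the atmosphere-only reaction.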

SMILES: O=C(CSc1ccccc1)Nc1cc(O)ccc1O [Compound 11, N-(2,5-dihydroxyphenyl)-2-(phenylthio)acetamide]
- selectivity factor (ratio of IC50 of normal cells over IC50 of AML cells) [1]: limited selectivity

SMILES: CN(CC(=O)Nc1cc(O)ccc1O)c1ccccc1 [Compound 1, N-(2,5-dihydroxyphenyl)-2-(methyl(phenyl)amino) acetamide]
- rate of conversion of 1 to 2 ([2]; PBS, absence of exogenous oxidant): 0.011 ± 0.002 min^−
- conversion of 1 to 2 ([2]; PBS, no exogenous oxidant, in one hour): approximately 50%
- rate of conversion of 1 to 2 ([2]; presence of 10 mM H2O2, a tenfold excess): 0.6 ± 0.1 min^−
- rate of conversion of 1 into 2 ([2]; with hydrogen peroxide (Figure 2D legend)): 0.6 min⁻¹

SMILES: O=C(COc1ccccc1)Nc1cc(O)ccc1O [Compound 10, N-(2,5-dihydroxyphenyl)-2-phenoxyacetamide]
- selectivity factor (ratio of IC50 of normal cells over IC50 of AML cells) [1]: limited selectivity

SMILES: O=C(CNC1CCCCC1)Nc1cc(O)ccc1O [Compound 14, 2-(cyclohexylamino)-N-(2,5-dihydroxyphenyl)acetamide]
- time for conversion of all 14 ([3]; hydrogen peroxide (Figure 3C legend)): less than 0.1 hrs
- activation by hydrogen peroxide ([3]; rate enhancement with hydrogen peroxide vs atmosphere): more than 150 fold
- conversion of 14 to its oxidation product ([3]; under argon atmosphere, two hours): 4±3%
